Assays:
Cricetulus griseus = species on record: Cricetulus griseus; experiment: Ratio between Ki(alpha-1b)/Ki(alpha1A)
[1] = target: T1, Alpha-1A adrenergic receptor (Rattus norvegicus, UniProt P43140); experiment: In vitro binding affinity using [3H]prazosin as radioligand against alpha-1A adrenergic receptor
T1 sequence (P43140 whole entry): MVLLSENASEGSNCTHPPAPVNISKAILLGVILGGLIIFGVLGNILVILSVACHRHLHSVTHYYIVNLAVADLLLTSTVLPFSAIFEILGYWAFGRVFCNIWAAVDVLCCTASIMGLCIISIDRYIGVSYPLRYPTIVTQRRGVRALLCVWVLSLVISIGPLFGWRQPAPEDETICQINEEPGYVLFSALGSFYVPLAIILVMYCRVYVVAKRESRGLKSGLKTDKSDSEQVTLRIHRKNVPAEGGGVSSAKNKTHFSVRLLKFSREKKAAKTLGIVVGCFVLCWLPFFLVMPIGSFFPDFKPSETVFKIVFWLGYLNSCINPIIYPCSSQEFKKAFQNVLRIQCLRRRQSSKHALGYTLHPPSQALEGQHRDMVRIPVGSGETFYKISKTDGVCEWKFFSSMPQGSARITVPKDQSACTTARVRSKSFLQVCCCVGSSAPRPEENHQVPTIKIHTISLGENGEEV
In short: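 Binding to pharmacologically defined α1A site in rat submaxillary gland membranes; [3H]-prazosin ~200 pM, nonspecific binding with 10^-5 M phentolamine (final); ~0.1 mg protein per tube in 50 mM Tris-HCl pH 7.4, 60 min at 25 °C.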

[2] = target: T2, Alpha-1B adrenergic receptor (Mesocricetus auratus, UniProt P18841); experiment: In vitro binding affinity using [3H]prazosin as radioligand against alpha-1B adrenergic receptor expressed in LTK cell; type: cell-based
T2 sequence (P18841 whole entry): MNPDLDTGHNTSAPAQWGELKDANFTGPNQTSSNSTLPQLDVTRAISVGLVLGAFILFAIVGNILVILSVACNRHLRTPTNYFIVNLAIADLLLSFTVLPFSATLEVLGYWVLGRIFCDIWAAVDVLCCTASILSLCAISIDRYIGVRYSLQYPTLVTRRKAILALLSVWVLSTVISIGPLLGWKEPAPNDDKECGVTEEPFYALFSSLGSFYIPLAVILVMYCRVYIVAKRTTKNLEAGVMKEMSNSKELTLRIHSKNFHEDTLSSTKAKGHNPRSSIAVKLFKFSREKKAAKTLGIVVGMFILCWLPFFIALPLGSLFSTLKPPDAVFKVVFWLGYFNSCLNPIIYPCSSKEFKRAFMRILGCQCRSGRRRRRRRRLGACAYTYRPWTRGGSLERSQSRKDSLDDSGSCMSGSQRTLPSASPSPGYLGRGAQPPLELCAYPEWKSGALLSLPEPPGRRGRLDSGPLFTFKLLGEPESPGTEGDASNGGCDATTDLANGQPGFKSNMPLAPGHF
In short: (§1)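 Membranes from mouse LTK- fibroblasts stably expressing cloned hamster α1B or rat α1D, grown in roller bottles, frozen in liquid N2 and stored at -70 °C. Incubated with [3H]-prazosin ~200 pM, ~0.1 mg protein per tube, in 50 mM Tris-HCl pH 7.4 for 60 min at 25 °C; nonspecific binding defined by 10^-5 M phentolamine (final).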

[3] = target: T3, Alpha-1D adrenergic receptor (Rattus norvegicus, UniProt P23944); experiment: In vitro binding affinity using [3H]prazosin as radioligand against alpha-1D adrenergic receptor expressed in LTK cell; type: cell-based; in short: as §1
T3 sequence (P23944 whole entry): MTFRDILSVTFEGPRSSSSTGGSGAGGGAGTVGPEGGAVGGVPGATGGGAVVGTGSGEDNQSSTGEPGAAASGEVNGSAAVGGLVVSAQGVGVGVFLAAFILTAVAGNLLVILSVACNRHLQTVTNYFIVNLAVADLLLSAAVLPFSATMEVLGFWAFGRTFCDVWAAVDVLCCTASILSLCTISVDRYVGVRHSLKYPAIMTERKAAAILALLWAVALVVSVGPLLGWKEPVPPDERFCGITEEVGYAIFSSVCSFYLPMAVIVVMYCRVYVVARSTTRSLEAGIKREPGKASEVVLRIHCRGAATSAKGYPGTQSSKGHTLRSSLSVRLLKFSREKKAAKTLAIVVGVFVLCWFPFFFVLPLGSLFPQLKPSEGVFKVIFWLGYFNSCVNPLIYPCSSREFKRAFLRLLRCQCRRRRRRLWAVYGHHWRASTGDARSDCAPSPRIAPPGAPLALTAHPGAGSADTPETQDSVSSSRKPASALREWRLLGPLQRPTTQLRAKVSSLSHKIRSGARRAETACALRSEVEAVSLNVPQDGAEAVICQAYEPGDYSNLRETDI

Selectivity ratio (Cricetulus griseus)	Ki [1] [nM]	Ki [2] [nM]	Ki [3] [nM]	Structure (SMILES)
8.45	0.79	6.69	1.41	COc1cccc2c1CC[C@H]1CN(CCn3c(=O)[nH]c4c(sc5c(OC)ccnc54)c3=O)C[C@@H]21
3.17				COc1cccc2c1CCC1CN(CCn3c(=O)[nH]c4c(sc5ccccc54)c3=O)CC21 (stereo in doubt; 21) [listing 1 of 2 here]
2.56	9.27	23.8	6.84	COc1cccc2c1CC[C@H]1CN(CCn3c(=O)[nH]c4c(sc5cc(C(F)(F)F)ccc54)c3=O)C[C@@H]21
30.7	3.91	120	19.8	COc1cccc2c1CC[C@H]1CN(CCn3c(=O)[nH]c4c(sc5ncc(-c6ccccc6)nc54)c3=O)C[C@@H]21
35.6	0.39	13.9	3.28	COc1cccc2c1CC[C@H]1CN(CCn3c(=O)[nH]c4c(sc5nc(C)c(C)nc54)c3=O)C[C@@H]21
1.33	7.43	9.95	4.77	COc1cccc2c1CCC1CN(CCCCn3c(=O)[nH]c4c(sc5ccccc54)c3=O)CC21 (cis isomer)
5.57				COc1cccc2c1CC[C@H]1CN(CCn3c(=O)[nH]c4c(sc5ccccc54)c3=O)C[C@@H]21 (stereo in doubt; 22)
3.01	4.75	14.3	2.84	COC(=O)c1ccc2sc3c(=O)n(CCN4C[C@@H]5CCc6c(OC)cccc6[C@@H]5C4)c(=O)[nH]c3c2c1
6.64	1.28	8.49	1.31	COc1cccc2c1CC[C@H]1CN(CCn3c(=O)[nH]c4c(sc5ccc([N+](=O)[O-])cc54)c3=O)C[C@@H]21
12.2	0.52	6.34	0.51	COc1cccc2c1CC[C@H]1CN(CCn3c(=O)[nH]c4c(sc5ccc(C(N)=O)cc54)c3=O)C[C@@H]21
22.8	0.68	15.5	2.08	COc1cccc2c1CC[C@H]1CN(CCn3c(=O)[nH]c4c(sc5ncncc54)c3=O)C[C@@H]21
	0.64	2.57	0.37	COc1cccc2c1CCC1CN(CCn3c(=O)[nH]c4c(sc5ccccc54)c3=O)CC21 (stereo in doubt; 18) [listing 1 of 2 here]
6.17	0.51	3.15	1.32	COc1cccc2c1CC[C@H]1CN(CCn3c(=O)[nH]c4c(sc5cccc(Cl)c54)c3=O)C[C@@H]21
12.3	98.9	1220	25	COc1cccc2c1CC[C@H]1CN(CCn3c(=O)[nH]c4c(sc5c(Cl)cccc54)c3=O)C[C@@H]21
4.5	0.66	3	1.1	COc1ccc2sc3c(=O)n(CCN4C[C@@H]5CCc6c(OC)cccc6[C@@H]5C4)c(=O)[nH]c3c2n1
1.55				COc1cccc2c1CC[C@H]1CN(CCn3c(=O)[nH]c4c(sc5ccccc54)c3=O)C[C@@H]21 (stereo in doubt; 23)
17.3	0.72	12.5	2.06	COc1cccc2c1CC[C@H]1CN(CCn3c(=O)[nH]c4c(sc5nccnc54)c3=O)C[C@@H]21
9.8	1.62	15.9	3.74	COc1cccc2c1CC[C@H]1CN(CCn3c(=O)[nH]c4c(sc5cncnc54)c3=O)C[C@@H]21

Selectivity ratio (Cricetulus griseus)	Ki [1] [nM]	Ki [2] [nM]	Ki [3] [nM]	Structure (SMILES)
8.7	1.64	14.3	0.59	COc1cccc2c1CC[C@H]1CN(CCn3c(=O)[nH]c4c(sc5ccc(C#N)cc54)c3=O)C[C@@H]21
4.34	0.44	1.91	0.31	COc1cccc2c1CC[C@H]1CN(CCn3c(=O)[nH]c4c(sc5ccc(Cl)cc54)c3=O)C[C@@H]21
4.24	6.35	26.9	2.08	COc1cccc2c1CC[C@H]1CN(CCn3c(=O)[nH]c4c(sc5c(C#N)cccc54)c3=O)C[C@@H]21
	1.08	3.43	0.63	COc1cccc2c1CCC1CN(CCn3c(=O)[nH]c4c(sc5ccccc54)c3=O)CC21 (stereo in doubt; 21) [listing 2 of 2 here]
4	0.77	3.1	1.07	COc1cccc2c1CC[C@H]1CN(CCn3c(=O)[nH]c4c(sc5cccc(OC)c54)c3=O)C[C@@H]21
10.8	3.3	35.8	6.6	COc1cccc2c1CC[C@H]1CN(CCn3c(=O)[nH]c4c(sc5cccc(C#N)c54)c3=O)C[C@@H]21
1.97	2.16	4.26	1.04	COc1cccc2c1CC[C@H]1CN(CCn3c(=O)[nH]c4c(sc5ccc(C)cc54)c3=O)C[C@@H]21
5.38	1.29	6.95	0.88	COc1cccc2c1CC[C@H]1CN(CCn3c(=O)[nH]c4c(sc5cccc(C)c54)c3=O)C[C@@H]21
2.9	0.29	0.86	0.27	COc1cccc2c1CC[C@H]1CN(CCn3c(=O)[nH]c4c(sc5cc(C(N)=O)ccc54)c3=O)C[C@@H]21
4				COc1cccc2c1CCC1CN(CCn3c(=O)[nH]c4c(sc5ccccc54)c3=O)CC21 (stereo in doubt; 18) [listing 2 of 2 here]
27.5	0.49	13.5	2.31	COc1cccc2c1CC[C@H]1CN(CCn3c(=O)[nH]c4c(sc5nc(C)cnc54)c3=O)C[C@@H]21
19.7	3.13	61.6	4.16	COc1cccc2c1CC[C@H]1CN(CCn3c(=O)[nH]c4c(sc5c(Cl)ccnc54)c3=O)C[C@@H]21
15.5	0.4	6.2	0.74	COc1cccc2c1CC[C@H]1CN(CCn3c(=O)[nH]c4c(sc5cc(C#N)ccc54)c3=O)C[C@@H]21
10.6	0.35	3.73	1.1	COc1cnc2sc3c(=O)n(CCN4C[C@@H]5CCc6c(OC)cccc6[C@@H]5C4)c(=O)[nH]c3c2n1
2.48	2.17	5.39	0.68	COc1cccc2c1CCC1CN(CCn3c(=O)[nH]c4c(oc5ccccc54)c3=O)CC21 (cis isomer)
14	0.33	4.63	0.28	COc1cccc2c1CC[C@H]1CN(CCn3c(=O)[nH]c4c(sc5ccncc54)c3=O)C[C@@H]21
12	153	1850	160	COc1cccc2c1CC[C@H]1CN(CCn3c(=O)[nH]c4c(sc5nc(-c6ccccc6)cnc54)c3=O)C[C@@H]21

Source: ChEMBL document CHEMBL1132919, “Structure-activity studies for a novel series of tricyclic substituted hexahydrobenz[e]isoindole alpha(1A) adrenoceptor antagonists as potential agents for the symptomatic treatment of benign prostatic hyperplasia (BPH)” (J Med Chem, 2000)
